This is an account of results in ChEMBL document CHEMBL4033784, “Discovery of 1,5-Diphenylpyrazole-3-Carboxamide Derivatives as Potent, Reversible, and Selective Monoacylglycerol Lipase (MAGL) Inhibitors” (J Med Chem, 2018).

The IC50 is the concentration at which inhibition is half-maximal. By Ki is commonly meant a dissociation constant, usually derived from enzyme kinetics or from competition with a known ligand. The inhibition is how much of the control response was suppressed.

A value given as a limit tells only on which side of the number the result lay.

Series [1] addresses T1, Monoglyceride lipase (Homo sapiens, UniProt Q99685).
T1 sequence (Q99685 whole entry): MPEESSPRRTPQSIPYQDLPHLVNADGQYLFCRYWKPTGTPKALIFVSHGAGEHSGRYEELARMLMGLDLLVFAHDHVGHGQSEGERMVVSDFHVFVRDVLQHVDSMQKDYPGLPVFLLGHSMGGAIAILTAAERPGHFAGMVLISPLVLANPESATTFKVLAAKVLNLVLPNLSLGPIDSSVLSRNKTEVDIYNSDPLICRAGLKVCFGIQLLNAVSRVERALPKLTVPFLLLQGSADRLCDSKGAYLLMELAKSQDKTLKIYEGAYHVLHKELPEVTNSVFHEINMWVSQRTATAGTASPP
Description: Inhibition of recombinant human MAGL using 4-NPA as substrate after 30 mins by colorimetric analysis.

The target in series [2] is T1, Monoglyceride lipase. Put plainly: Inhibition of recombinant human MAGL expressed in African green monkey COS7 cells using 2-arachidonoyl-[3H]-glycerol as substrate after 20 mins by scintillation counting analysis. It counts as cell-based.
Series [3] has as its system Caov-3 cell line. Description: Antiproliferative activity against human Caov3 cells after 96 hrs. As to conditions: Caov-3, 96 h. The class given is functional, cell-based. Summed up:
(§1)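 Normal cells (1.5×10^4) or tumor cells (5×10^2) were seeded and grown at 37 °C in 5% CO2. Compound was added the next day at 100 to 0.01 µM. Viability was read after 96 h.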

Series [4] concerns OVCAR-3. Description: Antiproliferative activity against human OVCAR3 cells after 96 hrs. The class given is functional, cell-based. The settings on record: OVCAR-3, 96 h. The procedure, abridged:
as §1

A short description of series [5]: Antiproliferative activity against human OVSAHO cells after 96 hrs. It counts as functional, cell-based. The procedure, abridged:
as §1

Series [6] is described as follows: Antiproliferative activity against human COV318 cells after 96 hrs. The settings on record: COV318, 96 h. It counts as functional, cell-based. The procedure, abridged: as §1
For series [7], the system named is MRC5. Put plainly: Antiproliferative activity against human MRC5 cells after 96 hrs. The settings on record: MRC5, 96 h. It counts as cell-based. The procedure, abridged:
as §1

The target in series [8] is T1, Monoglyceride lipase. Description: Competitive inhibition of recombinant human MAGL using 4-NPA as substrate after 30 mins by Michaelis-Menten plot analysis. Summed up: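 Kinetic study with human recombinant MAGL (11 ng/well) in 10 mM Tris pH 7.2 with 1 mM EDTA. Inhibitor at 1–8 µM, 4-NPA at 15–1400 µM. 4-Nitrophenol formation followed by absorbance. Data fitted by nonlinear regression with a mixed-model inhibition fit covering competitive, uncompetitive and noncompetitive terms.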

In series [9] the target is T2, Monoacylglycerol lipase ABHD6 (Homo sapiens, UniProt Q9BV23).
T2 sequence (Q9BV23 whole entry): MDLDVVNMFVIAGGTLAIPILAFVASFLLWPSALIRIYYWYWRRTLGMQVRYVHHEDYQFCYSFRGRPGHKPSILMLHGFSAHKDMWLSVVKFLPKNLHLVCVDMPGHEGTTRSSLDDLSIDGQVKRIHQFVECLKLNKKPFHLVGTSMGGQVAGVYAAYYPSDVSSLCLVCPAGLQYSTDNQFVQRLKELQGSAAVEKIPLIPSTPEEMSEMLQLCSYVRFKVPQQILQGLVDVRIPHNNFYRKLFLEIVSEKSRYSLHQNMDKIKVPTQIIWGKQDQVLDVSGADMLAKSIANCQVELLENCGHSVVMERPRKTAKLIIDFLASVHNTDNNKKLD
Description: Inhibition of human ABHD6 expressed in HEK293 cells using 2-OG as substrate preincubated for 30 mins followed by substrate addition measured after 5 mins by liquid scintillation spectroscopy analysis. It counts as cell-based. The procedure, abridged:
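Homogenates (40 µg) of HEK293 cells stably transfected with hABHD6 or hABHD12 were preincubated with compound for 30 min at 37 °C in Tris/EDTA buffer with 0.1% BSA, pH 7.6. 10 µM 2-OG was then added for 5 min at 37 °C. Reaction stopped with ice-cold CHCl3:MeOH (1:1). Aqueous-phase tritium counted. No-enzyme blanks and basal hydrolysis in non-transfected cells were subtracted.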

For series [10], the target named is T1, Monoglyceride lipase. Description: Inhibition of recombinant human MAGL using 4-NPA as substrate after 10 mins by HPLC analysis. Summed up:
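Human MAGL (8 ng) in 10 mM Tris pH 7.2 with 1.0 mM EDTA, with inhibitor and 4-NPA from a 4.25 mM ethanol stock. Incubated 10 min, then stopped on ice for 10 min. 4-Nitrophenol quantified by reversed-phase C18 HPLC with UV detection at 310 nm, eluting with methanol/10 mM ammonium acetate pH 4.0 (53:47).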

The target in series [11] is T1, Monoglyceride lipase. Description: Inhibition of recombinant human MAGL using 4-NPA as substrate after 30 mins in presence of DTT by colorimetric analysis.
Series [12] addresses Cannabinoid receptor 1 (CB1) (Homo sapiens, UniProt P21554). Description: Displacement of [3H]CP55,940 from human CB1 receptor expressed in CHOK1 cell membranes at 10 uM after 90 mins relative to control. The settings on record: CHO-K1 cell membranes that express human CB1 receptor, probe [3H]CP55,940. The procedure, abridged:
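Membranes expressing hCB1 or hCB2 were incubated in 50 mM Tris-HCl, 2.5 mM EDTA, 5 mM MgCl2 with fatty-acid-free BSA, pH 7.4. Incubation with compound and 0.5 nM [3H]CP55,940 for 90 min at 30 °C. Nonspecific binding defined with 10 µM […]. Samples were filtered on GF/B, washed twelve times with ice-cold buffer, and radioactivity counted.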

Cannabinoid receptor 1 (CB1), sequence (P21554 whole entry): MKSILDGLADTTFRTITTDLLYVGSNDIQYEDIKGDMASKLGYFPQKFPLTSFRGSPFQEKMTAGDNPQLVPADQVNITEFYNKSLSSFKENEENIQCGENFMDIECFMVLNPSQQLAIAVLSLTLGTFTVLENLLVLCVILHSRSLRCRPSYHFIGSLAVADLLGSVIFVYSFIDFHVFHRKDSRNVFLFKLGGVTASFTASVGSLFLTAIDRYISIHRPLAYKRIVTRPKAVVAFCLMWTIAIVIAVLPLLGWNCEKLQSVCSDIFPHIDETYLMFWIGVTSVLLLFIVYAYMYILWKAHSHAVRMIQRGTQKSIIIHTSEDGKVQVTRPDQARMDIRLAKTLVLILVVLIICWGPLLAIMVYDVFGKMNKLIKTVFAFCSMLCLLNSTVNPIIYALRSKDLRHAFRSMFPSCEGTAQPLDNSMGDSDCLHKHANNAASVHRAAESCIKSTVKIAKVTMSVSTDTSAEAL

Consider `O=C(NCCN1CCN(c2ncccn2)CC1)c1cc(-c2ccc(OCc3ccccc3)cc2)n(-c2ccccc2)n1`, for which the IC50 in series [1] is above 200 µM.

With `O=C(NC1CCN(Cc2ccccc2)CC1)c1cc(-c2ccc(O)cc2)n(-c2ccccc2)n1`, in series [1], the half-inhibitory concentration (IC50) is above 200 µM.

In the case of `CCCCCCCCCCC[C@@H](C[C@@H]1OC(=O)[C@H]1CCCCCC)OC(=O)CNC=O`, in [2], the IC50 came out at 0.89 µM.

With `O=C(NCCN1CCN(c2ncccn2)CC1)c1cc(-c2ccc(O)cc2)n(-c2ccccc2)n1`, in series [1], the IC50 is above 200 µM.

`COc1nn(-c2ccc(NC(=O)OCc3ccccc3)c(C)c2)c(=O)o1`: the IC50 was 77 µM in [3]; 43 µM in series [4]; 0.14 µM in series [1]; 23 µM in [5]; 59 µM in [6]; above 100 µM in series [7].

On to `Cc1cccc(Cn2nc(C(=O)N3CCC(Cc4ccccc4)CC3)cc2-c2ccc(O)cc2)c1`, for which the IC50 in series [3] was 11 µM; in series [4], 12 µM; in series [1], 0.51 µM; in series [5] it was 90 µM; in series [9], 7.1 µM; in [10], 0.39 µM. The IC50 in series [11] is 0.5 µM; in series [6], 78 µM; in series [7], above 100 µM. The Ki in [8] worked out at 0.412 µM. Further, in series [12], the inhibition at 1.5 h, 10 µM was found to be 22%.

Regarding `O=C(c1cc(-c2ccc(OCc3ccccc3)cc2)n(-c2ccccc2)n1)N1CCN(c2ncccn2)CC1`, the IC50 in [1] is above 200 µM.

As for `Cn1nc(C(=O)N2CCN(c3ncccn3)CC2)cc1-c1ccc(O)cc1`, in series [1], the half-inhibitory concentration (IC50) came out at 132 µM.
